Laboratory results: ChEMBL document CHEMBL1130239, “Synthesis and evaluation of (S)-4-(3-(2'-[11C]isopropylamino)-2-hydroxypropoxy) -2H-benzimidazol -2-one ((S)-[11C]CGP 12388) and (S)-4-(3-((1'-[18F]-fluoroisopropyl)amino)-2-hydroxypropoxy) -2H- benzimidazol-2-one ((S)-[18F]fluoro-CGP 12388) for visualization of beta-adrenoceptors with positron …” (J Med Chem, 1997)

Columns and labels:
[1] = organism: Rattus norvegicus; experiment: Biodistribution of [18]Fluoro-CGP 12388 (10 minutes post injection) in cortex of male wistar rats; assay type: ADME, organism-based; details: in vivo
Outline: (§1)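 Pentobarbital-anesthetized (60 mg/kg ip) male Wistar rats (200 ± 20 g) received iv saline (n = 4) or 500 μg (±)-propranolol (n = 4) <1 min before 2 MBq (30 pmol) tracer in 0.3 mL. They were killed by heart extirpation at 10 or 60 min. Plasma came from blood centrifuged 3 min at 1000g. Tissue counts are expressed as DAR, mean ± SD.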

[2] = organism: Rattus norvegicus; experiment: Biodistribution of [18]Fluoro-CGP 12388 (60 minutes post injection) in spleen of male wistar rats; assay type: ADME, organism-based; details: in vivo, 1 h
Outline: (§2)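 Male Wistar rats (200 ± 20 g) under ip pentobarbital (60 mg/kg). Saline given iv <1 min before tracer (controls, n = 4). Tracer (2 MBq, 30 pmol) injected iv in 0.3 mL. Rats killed by heart extirpation at 60 min and tissues dissected; plasma taken by centrifugation (3 min, 1000g). Uptake given as DAR, (cpm/g tissue)/(injected cpm/body weight g), mean ± SD.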

[3] = organism: Rattus norvegicus; experiment: Biodistribution of [18]Fluoro-CGP 12388 (60 minutes post injection) in heart of male wistar rats; assay type: ADME, organism-based; details: in vivo, 1 h; outline: as §1
[4] = organism: Rattus norvegicus; experiment: Biodistribution of [18]Fluoro-CGP 12388 (10 minutes post injection) in heart of male wistar rats; assay type: ADME, organism-based; details: in vivo; outline: as §1
[5] = organism: Rattus norvegicus; experiment: Biodistribution of [18]Fluoro-CGP 12388 (10 minutes post injection) in bone of male wistar rats; assay type: ADME, organism-based, Bone element; details: in vivo; outline: as §1
[6] = organism: Rattus norvegicus; experiment: Biodistribution of [18]Fluoro-CGP 12388 (60 minutes post injection) in lung of male wistar rats; assay type: ADME, organism-based; details: in vivo, 1 h; outline: as §1
[7] = Partition coefficient (logP); assay type: physicochemical; details: octanol/water
Outline: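 50-100 μCi of tracer in 0.1 M phosphate buffer pH 7.4 (5 mL) plus n-octanol (5 mL). Shaken vigorously for 30 min at 37 °C, five mixtures. 100 μL of each layer gamma-counted. log P from the octanol/water count ratio, n = 5. A calculated value was also obtained with Pallas 1.2.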

[8] = organism: Rattus norvegicus; experiment: Biodistribution of [18]Fluoro-CGP 12388 (10 minutes post injection) in lung of male wistar rats; assay type: ADME, organism-based; details: in vivo; outline: as §1
[9] = organism: Rattus norvegicus; experiment: Biodistribution of [18]Fluoro-CGP 12388 (10 minutes post injection) in cerebellum of male wistar rats; assay type: ADME, organism-based; details: in vivo; outline: as §1
[10] = organism: Rattus norvegicus; experiment: Biodistribution of [18]Fluoro-CGP 12388 (10 minutes post injection) in red blood cells of male wistar rats; assay type: ADME, organism-based; details: in vivo; outline: as §1
[11] = organism: Rattus norvegicus; experiment: Biodistribution of [18]Fluoro-CGP 12388 (60 minutes post injection) in intestine of male wistar rats; assay type: ADME, organism-based; details: in vivo, 1 h; outline: as §1
[12] = organism: Rattus norvegicus; experiment: Biodistribution of [18]Fluoro-CGP 12388 (60 minutes post injection) in fat of male wistar rats; assay type: ADME, organism-based, Adipose tissue; details: in vivo, 1 h; outline: as §1
[13] = organism: Rattus norvegicus; experiment: Biodistribution of [18]Fluoro-CGP 12388 (10 minutes post injection) in plasma of male wistar rats; assay type: ADME, organism-based; details: in vivo; outline: as §1
[14] = organism: Rattus norvegicus; experiment: Biodistribution of [18]Fluoro-CGP 12388 (10 minutes post injection) in intestine of male wistar rats; assay type: ADME, organism-based; details: in vivo; outline: as §1
[15] = organism: Rattus norvegicus; experiment: Biodistribution of [18]Fluoro-CGP 12388 (10 minutes post injection) in trachea of male wistar rats; assay type: ADME, organism-based; details: in vivo; outline: as §1
[16] = organism: Rattus norvegicus; experiment: Biodistribution of [18]Fluoro-CGP 12388 (10 minutes post injection) in kidney of male wistar rats; assay type: ADME, organism-based; details: in vivo; outline: as §1
[17] = organism: Rattus norvegicus; experiment: Biodistribution of [18]Fluoro-CGP 12388 (10 minutes post injection) in liver of male wistar rats; assay type: ADME, organism-based; details: in vivo; outline: as §1
[18] = organism: Rattus norvegicus; experiment: Biodistribution of [18]Fluoro-CGP 12388 (10 minutes post injection) in muscle of male wistar rats; assay type: ADME, organism-based, Muscle tissue; details: in vivo; outline: as §1
[19] = organism: Rattus norvegicus; experiment: Biodistribution of [18]Fluoro-CGP 12388 (60 minutes post injection) in bone of male wistar rats; assay type: ADME, organism-based, Bone element; details: in vivo, 1 h; outline: as §1
[20] = organism: Rattus norvegicus; experiment: Biodistribution of [18]Fluoro-CGP 12388 (10 minutes post injection) in spleen of male wistar rats; assay type: ADME, organism-based; details: in vivo; outline: as §1
[21] = organism: Rattus norvegicus; experiment: Biodistribution of [18]Fluoro-CGP 12388 (60 minutes post injection) in plasma of male wistar rats; assay type: ADME, organism-based; details: in vivo, 1 h; outline: as §2
[22] = organism: Rattus norvegicus; experiment: Biodistribution of [18]Fluoro-CGP 12388 (60 minutes post injection) in cerebellum of male wistar rats; assay type: ADME, organism-based; details: in vivo, 1 h; outline: as §1
[23] = organism: Rattus norvegicus; experiment: Biodistribution of [18]Fluoro-CGP 12388 (60 minutes post injection) in kidney of male wistar rats; assay type: ADME, organism-based; details: in vivo, 1 h; outline: as §1
[24] = organism: Rattus norvegicus; experiment: Biodistribution of [18]Fluoro-CGP 12388 (60 minutes post injection) in red blood cells of male wistar rats; assay type: ADME, organism-based; details: in vivo, 1 h; outline: as §2
[25] = organism: Rattus norvegicus; experiment: Biodistribution of {18]Fluoro-CGP 12388 (60 minutes post injection) in liver of male wistar rats; assay type: ADME, organism-based; details: in vivo, 1 h; outline: as §2
[26] = organism: Rattus norvegicus; experiment: Biodistribution of [18]Fluoro-CGP 12388 (60 minutes post injection) in cortex of male wistar rats; assay type: ADME, organism-based; details: in vivo, 1 h; outline: as §1
[27] = organism: Rattus norvegicus; experiment: Biodistribution of [18]Fluoro-CGP 12388 (60 minutes post injection) in muscle of male wistar rats; assay type: ADME, organism-based, Muscle tissue; details: in vivo, 1 h; outline: as §2
[28] = organism: Rattus norvegicus; experiment: Biodistribution of [18]Fluoro-CGP 12388 (60 minutes post injection) in trachea of male wistar rats; assay type: ADME, organism-based; details: in vivo, 1 h; outline: as §2
[29] = organism: Rattus norvegicus; experiment: Biodistribution of [18]Fluoro-CGP 12388 (10 minutes post injection) in fat of male wistar rats; assay type: ADME, organism-based, Adipose tissue; details: in vivo; outline: as §1

Q: With `CC(C[18F])NC[C@H](O)COc1cccc2[nH]c(O)nc12` (some centres undefined) as the compound, how does the DAR [1] read?
A: Its DAR is 0.13.

Q: And the DAR [2]?
A: Its DAR is 0.41.

Q: And the DAR [3]?
A: The DAR was 0.46.

Q: And the DAR [4]?
A: Its DAR is 1.09.

Q: What about the DAR [5] of the same compound?
A: Its DAR is 0.39.

Q: And the DAR [6]?
A: Its DAR is 0.59.

Q: And the logP [7]?
A: Its logP is 0.44.

Q: What about the DAR [8] of the same compound?
A: Its DAR is 1.37.

Q: What about the DAR [9] of the same compound?
A: The DAR was 0.17.

Q: What about the DAR [10] of the same compound?
A: The DAR was 0.57.

Q: And the DAR [11]?
A: Its DAR is 0.87.

Q: What about the DAR [12] of the same compound?
A: The DAR was 0.07.

Q: And the DAR [13]?
A: The DAR was 0.51.

Q: What about the DAR [14] of the same compound?
A: Its DAR is 1.52.

Q: What about the DAR [15] of the same compound?
A: The DAR was 0.7.

Q: And the DAR [16]?
A: The DAR was 7.93.

Q: And the DAR [17]?
A: Its DAR is 1.62.

Q: What about the DAR [18] of the same compound?
A: The DAR was 0.42.

Q: And the DAR [19]?
A: The DAR was 0.41.

Q: What about the DAR [20] of the same compound?
A: The DAR was 1.17.

Q: What about the DAR [21] of the same compound?
A: Its DAR is 0.35.

Q: And the DAR [22]?
A: Its DAR is 0.12.

Q: And the DAR [23]?
A: The DAR was 0.91.

Q: What about the DAR [24] of the same compound?
A: The DAR was 0.39.

Q: And the DAR [25]?
A: The DAR was 0.64.

Q: And the DAR [26]?
A: The DAR was 0.12.

Q: And the DAR [27]?
A: The DAR was 0.3.

Q: And the DAR [28]?
A: The DAR was 0.37.

Q: What about the DAR [29] of the same compound?
A: The DAR was 0.53.
